The first data set deals with HeLa. The experiment in a line: Induction of apoptosis in human HeLa cells assessed as early apoptotic cells at 0.52 uM after 48 hrs by annexin-V-FITC/PI staining based flow cytometry (reference value: 0.889%). It counts as functional.
Details: not given
In a few lines: (§1)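 HeLa cells treated at 0.13, 0.26, 0.52 or 1.04 µM for 48 h, then collected and stained with annexin V-FITC/PI for flow cytometry. Early apoptotic cells are annexin V+/PI− (lower right quadrant) and late apoptotic cells are annexin V+/PI+ (upper right quadrant). Data are mean ± S.E.M. of three independent experiments.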
(In general: In flow cytometry, cells or beads pass a laser one at a time.)
As for `CC(=O)N1N=C(c2ccc(C(F)(F)F)cc2)CC1c1ccc(C(=O)OCCn2c([N+](=O)[O-])cnc2C)cc1` (configuration not stated), the Activity is on record as 36.2%.

The subject of another data set is HeLa. The data set can be described thus: Antiproliferative activity against human HeLa cells after 12 hrs by MTT assay. The data set is classed as functional, cell-based.
Details: not given
In general terms: Formazan colour is commonly taken as a measure of viable cells.
`CC(=O)N1N=C(c2ccc([N+](=O)[O-])cc2)CC1c1ccc(C(=O)OC(C)Cn2c([N+](=O)[O-])cnc2C)cc1` (configuration not stated) returned an IC50 of 3780 nM.

Take `CC(=O)N1N=C(c2ccc(C(F)(F)F)cc2)CC1c1ccc(C(=O)OCCn2c([N+](=O)[O-])cnc2C)cc1` (configuration not stated): the IC50 stood at 130 nM.

A further data set relates to HeLa. The experiment in a line: Induction of apoptosis in human HeLa cells assessed as late apoptotic cells at 0.26 uM after 48 hrs by annexin-V-FITC/PI staining based flow cytometry (reference value: 8.52%).
Details: not given
It counts as functional. In a few lines:
as §1
Regarding `CC(=O)N1N=C(c2ccc(C(F)(F)F)cc2)CC1c1ccc(C(=O)OCCn2c([N+](=O)[O-])cnc2C)cc1` (configuration not stated), the Activity is listed as 21.9%.

The target of the next data set is Receptor tyrosine-protein kinase erbB-2 (Homo sapiens, UniProt P04626). The experiment in a line: Inhibition of His-tagged human HER-2 cytoplasmic domain (676-1245 aa) (unknown origin) assessed as inhibition of autophosphorylation by TR-fluorometry.
Sequence of Receptor tyrosine-protein kinase erbB-2 (P04626 whole entry, the tested form may be a part): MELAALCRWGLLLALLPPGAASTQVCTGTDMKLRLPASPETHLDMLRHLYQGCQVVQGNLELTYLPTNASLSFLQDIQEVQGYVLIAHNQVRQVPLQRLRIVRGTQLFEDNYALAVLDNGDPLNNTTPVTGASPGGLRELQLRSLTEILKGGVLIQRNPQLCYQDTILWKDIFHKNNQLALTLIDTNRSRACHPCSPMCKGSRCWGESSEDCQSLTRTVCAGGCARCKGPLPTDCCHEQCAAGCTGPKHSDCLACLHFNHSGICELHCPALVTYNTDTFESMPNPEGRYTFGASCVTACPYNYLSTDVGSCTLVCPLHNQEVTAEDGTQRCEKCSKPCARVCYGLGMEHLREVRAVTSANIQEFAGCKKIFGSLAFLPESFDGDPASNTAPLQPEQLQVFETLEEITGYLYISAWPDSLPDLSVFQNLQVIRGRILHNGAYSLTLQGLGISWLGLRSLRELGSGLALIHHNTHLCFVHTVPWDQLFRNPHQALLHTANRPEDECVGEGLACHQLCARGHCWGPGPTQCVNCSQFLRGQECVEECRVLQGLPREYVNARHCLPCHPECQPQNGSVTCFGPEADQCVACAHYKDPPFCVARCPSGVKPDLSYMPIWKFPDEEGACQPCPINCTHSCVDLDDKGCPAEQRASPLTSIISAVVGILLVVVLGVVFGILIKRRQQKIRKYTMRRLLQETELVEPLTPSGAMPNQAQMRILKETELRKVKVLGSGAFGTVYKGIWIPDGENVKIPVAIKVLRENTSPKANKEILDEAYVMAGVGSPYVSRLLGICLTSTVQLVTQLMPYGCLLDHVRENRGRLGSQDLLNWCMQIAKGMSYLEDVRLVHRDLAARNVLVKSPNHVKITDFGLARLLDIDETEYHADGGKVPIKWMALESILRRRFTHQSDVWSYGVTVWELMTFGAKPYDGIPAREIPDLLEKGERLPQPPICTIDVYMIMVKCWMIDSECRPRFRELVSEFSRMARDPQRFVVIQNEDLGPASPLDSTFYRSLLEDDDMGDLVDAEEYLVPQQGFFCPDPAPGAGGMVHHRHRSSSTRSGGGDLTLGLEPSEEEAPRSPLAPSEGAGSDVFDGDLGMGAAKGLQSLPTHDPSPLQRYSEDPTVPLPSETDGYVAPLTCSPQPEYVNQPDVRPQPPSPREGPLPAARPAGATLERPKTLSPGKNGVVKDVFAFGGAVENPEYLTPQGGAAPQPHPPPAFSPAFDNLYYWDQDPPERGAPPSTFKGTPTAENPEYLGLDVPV
Details: not given
With `CC(=O)N1N=C(c2ccc([N+](=O)[O-])cc2)CC1c1ccc(C(=O)OC(C)Cn2c([N+](=O)[O-])cnc2C)cc1` (configuration not stated), the IC50 amounted to 3530 nM.

With `CC(=O)N1N=C(c2ccc(C(F)(F)F)cc2)CC1c1ccc(C(=O)OCCn2c([N+](=O)[O-])cnc2C)cc1` (configuration not stated), the IC50 turned out to be 510 nM.

In another data set the test system is HeLa. The experiment in a line: Induction of apoptosis in human HeLa cells assessed as necrotic cells at 1.04 uM after 48 hrs by annexin-V-FITC/PI staining based flow cytometry (reference value: 3.82%).
Details: not given
The data set is classed as functional. Summed up: as §1
For the molecule `CC(=O)N1N=C(c2ccc(C(F)(F)F)cc2)CC1c1ccc(C(=O)OCCn2c([N+](=O)[O-])cnc2C)cc1` (configuration not stated), the Activity was 0.43%.

Another data set has as its system HeLa. The experiment in a line: Induction of apoptosis in human HeLa cells assessed as viable cells at 0.13 uM after 48 hrs by annexin-V-FITC/PI staining based flow cytometry (reference value: 86.8%). The data set is classed as functional. The conditions noted are these: read-out: Activity. In a few lines:
as §1
As for `CC(=O)N1N=C(c2ccc(C(F)(F)F)cc2)CC1c1ccc(C(=O)OCCn2c([N+](=O)[O-])cnc2C)cc1` (configuration not stated), the viability at 0.13 µM stood at 73.9%.

For a further data set, the system named is HeLa. The data set can be described thus: Induction of apoptosis in human HeLa cells assessed as viable cells at 0.52 uM after 48 hrs by annexin-V-FITC/PI staining based flow cytometry (reference value: 86.8%). The conditions noted are these: read-out: Activity. It counts as functional. In a few lines: as §1
Turning to `CC(=O)N1N=C(c2ccc(C(F)(F)F)cc2)CC1c1ccc(C(=O)OCCn2c([N+](=O)[O-])cnc2C)cc1` (configuration not stated), the viability at 0.52 µM is 42.1%.

The next data set has as its system HeLa. The experiment in a line: Induction of apoptosis in human HeLa cells assessed as early apoptotic cells at 1.04 uM after 48 hrs by annexin-V-FITC/PI staining based flow cytometry (reference value: 0.889%). It counts as functional.
Details: not given
Summed up:
as §1
Consider `CC(=O)N1N=C(c2ccc(C(F)(F)F)cc2)CC1c1ccc(C(=O)OCCn2c([N+](=O)[O-])cnc2C)cc1` (configuration not stated), for which the Activity worked out at 54.2%.

A further data set deals with MCF7. The data set can be described thus: Antiproliferative activity against human MCF7 cells after 12 hrs by MTT assay. It counts as functional, cell-based. As to conditions: MCF7, 12 h.
Molecule `CC(=O)N1N=C(c2ccc([N+](=O)[O-])cc2)CC1c1ccc(C(=O)OC(C)Cn2c([N+](=O)[O-])cnc2C)cc1` (configuration not stated) had an IC50 of 3330 nM.

Consider `CC(=O)N1N=C(c2ccc(C(F)(F)F)cc2)CC1c1ccc(C(=O)OCCn2c([N+](=O)[O-])cnc2C)cc1` (configuration not stated), for which the IC50 came to 960 nM.

Another data set relates to HeLa. The data set can be described thus: Induction of apoptosis in human HeLa cells assessed as necrotic cells at 0.26 uM after 48 hrs by annexin-V-FITC/PI staining based flow cytometry (reference value: 3.82%). The data set is classed as functional.
Details: not given
In a few lines:
as §1
With `CC(=O)N1N=C(c2ccc(C(F)(F)F)cc2)CC1c1ccc(C(=O)OCCn2c([N+](=O)[O-])cnc2C)cc1` (configuration not stated), the Activity worked out at 0.688%.

In a further data set the test system is HeLa. The experiment in a line: Induction of apoptosis in human HeLa cells assessed as necrotic cells at 0.13 uM after 48 hrs by annexin-V-FITC/PI staining based flow cytometry (reference value: 3.82%).
Details: not given
It counts as functional. In a few lines:
as §1
`CC(=O)N1N=C(c2ccc(C(F)(F)F)cc2)CC1c1ccc(C(=O)OCCn2c([N+](=O)[O-])cnc2C)cc1` (configuration not stated): the Activity was 1.88%.

The subject of a further data set is HeLa. The experiment in a line: Induction of apoptosis in human HeLa cells after 48 hrs by annexin-V-FITC/PI staining based flow cytometry. The data set is classed as functional, cell-based.
Details: not given
In a few lines:
as §1
With `CC(=O)N1N=C(c2ccc(C(F)(F)F)cc2)CC1c1ccc(C(=O)OCCn2c([N+](=O)[O-])cnc2C)cc1` (configuration not stated), the Activity result was “Dose-dependent effect”.

The subject of the next data set is HepG2. The experiment in a line: Antiproliferative activity against human HepG2 cells after 12 hrs by MTT assay. It counts as functional, cell-based. As to conditions: HepG2, 12 h.
For `CC(=O)N1N=C(c2ccc([N+](=O)[O-])cc2)CC1c1ccc(C(=O)OC(C)Cn2c([N+](=O)[O-])cnc2C)cc1` (configuration not stated), the IC50 came to 3620 nM.

In turn, `CC(=O)N1N=C(c2ccc(C(F)(F)F)cc2)CC1c1ccc(C(=O)OCCn2c([N+](=O)[O-])cnc2C)cc1` (configuration not stated) gave an IC50 of 330 nM.

Tested on in another data set: not listed separately
The experiment in a line: Antiproliferative activity against mouse B16F10 cells after 12 hrs by MTT assay. The data set is classed as functional, cell-based. The conditions noted are these: B16-F10, 12 h.
In turn, `CC(=O)N1N=C(c2ccc([N+](=O)[O-])cc2)CC1c1ccc(C(=O)OC(C)Cn2c([N+](=O)[O-])cnc2C)cc1` (configuration not stated) came in with an IC50 of 12200 nM.

As to `CC(=O)N1N=C(c2ccc(C(F)(F)F)cc2)CC1c1ccc(C(=O)OCCn2c([N+](=O)[O-])cnc2C)cc1` (configuration not stated), the IC50 stood at 190 nM.

The next data set relates to HeLa. The experiment in a line: Induction of apoptosis in human HeLa cells assessed as early apoptotic cells at 0.26 uM after 48 hrs by annexin-V-FITC/PI staining based flow cytometry (reference value: 0.889%). It counts as functional.
Details: not given
In a few lines: as §1
For the molecule `CC(=O)N1N=C(c2ccc(C(F)(F)F)cc2)CC1c1ccc(C(=O)OCCn2c([N+](=O)[O-])cnc2C)cc1` (configuration not stated), the Activity was 26.7%.

For another data set, the system named is HeLa. The data set can be described thus: Induction of apoptosis in human HeLa cells assessed as viable cells at 0.26 uM after 48 hrs by annexin-V-FITC/PI staining based flow cytometry (reference value: 86.8%). It counts as functional. As to conditions: read-out: Activity. In a few lines:
as §1
As to `CC(=O)N1N=C(c2ccc(C(F)(F)F)cc2)CC1c1ccc(C(=O)OCCn2c([N+](=O)[O-])cnc2C)cc1` (configuration not stated), the viability at 0.26 µM is 50.7%.

The target in another data set is Epidermal growth factor receptor (Homo sapiens, UniProt P00533). The experiment in a line: Inhibition of His-tagged EGFR cytoplasmic domain (645-1186 aa) (unknown origin) assessed as inhibition of autophosphorylation by TR-fluorometry. The conditions noted are these: read-out: IC50.
Sequence of Epidermal growth factor receptor (P00533 whole entry, the tested form may be a part): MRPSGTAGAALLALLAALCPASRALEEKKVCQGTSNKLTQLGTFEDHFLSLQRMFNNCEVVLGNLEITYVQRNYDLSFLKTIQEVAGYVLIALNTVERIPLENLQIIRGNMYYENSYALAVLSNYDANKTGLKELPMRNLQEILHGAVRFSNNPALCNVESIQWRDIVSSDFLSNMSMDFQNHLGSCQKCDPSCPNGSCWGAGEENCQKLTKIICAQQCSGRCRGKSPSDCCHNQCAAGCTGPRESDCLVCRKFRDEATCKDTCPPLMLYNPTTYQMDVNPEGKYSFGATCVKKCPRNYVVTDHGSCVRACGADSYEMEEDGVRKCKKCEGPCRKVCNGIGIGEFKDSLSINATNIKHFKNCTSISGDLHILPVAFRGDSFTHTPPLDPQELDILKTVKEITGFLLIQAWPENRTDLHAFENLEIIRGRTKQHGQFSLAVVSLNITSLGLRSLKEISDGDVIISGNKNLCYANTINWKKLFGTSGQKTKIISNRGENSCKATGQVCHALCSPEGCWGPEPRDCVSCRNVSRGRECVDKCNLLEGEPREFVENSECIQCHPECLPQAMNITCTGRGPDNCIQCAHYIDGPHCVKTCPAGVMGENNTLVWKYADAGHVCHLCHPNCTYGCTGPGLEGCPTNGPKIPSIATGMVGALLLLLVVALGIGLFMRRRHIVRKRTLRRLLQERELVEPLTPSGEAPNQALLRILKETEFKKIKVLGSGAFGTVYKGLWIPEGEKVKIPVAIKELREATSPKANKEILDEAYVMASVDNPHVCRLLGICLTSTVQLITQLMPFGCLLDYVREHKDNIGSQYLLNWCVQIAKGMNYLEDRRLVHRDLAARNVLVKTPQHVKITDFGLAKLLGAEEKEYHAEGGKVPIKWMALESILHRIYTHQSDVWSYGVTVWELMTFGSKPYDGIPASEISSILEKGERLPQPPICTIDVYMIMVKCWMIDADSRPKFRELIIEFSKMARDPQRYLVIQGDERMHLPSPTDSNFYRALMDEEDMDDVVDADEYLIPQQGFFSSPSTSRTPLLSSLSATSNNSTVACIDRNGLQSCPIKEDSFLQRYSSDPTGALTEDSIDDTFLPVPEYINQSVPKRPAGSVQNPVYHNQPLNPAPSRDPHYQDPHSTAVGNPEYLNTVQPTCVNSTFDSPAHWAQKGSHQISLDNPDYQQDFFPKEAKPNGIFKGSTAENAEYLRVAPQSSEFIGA
As for `CC(=O)N1N=C(c2ccc([N+](=O)[O-])cc2)CC1c1ccc(C(=O)OC(C)Cn2c([N+](=O)[O-])cnc2C)cc1` (configuration not stated), the IC50 is 1450 nM.

With `CC(=O)N1N=C(c2ccc(C(F)(F)F)cc2)CC1c1ccc(C(=O)OCCn2c([N+](=O)[O-])cnc2C)cc1` (configuration not stated), the IC50 turned out to be 260 nM.

Staying with this data set, now noted: read-out: pIC50 (converted).
With `CC(=O)N1N=C(c2ccc([N+](=O)[O-])cc2)CC1c1ccc(C(=O)OC(C)Cn2c([N+](=O)[O-])cnc2C)cc1` (configuration not stated), the IC50 is 1450 nM.

A further data set deals with HeLa. The experiment in a line: Induction of apoptosis in human HeLa cells assessed as viable cells at 1.04 uM after 48 hrs by annexin-V-FITC/PI staining based flow cytometry (reference value: 86.8%). It counts as functional. As to conditions: read-out: Activity. Summed up: as §1
Turning to `CC(=O)N1N=C(c2ccc(C(F)(F)F)cc2)CC1c1ccc(C(=O)OCCn2c([N+](=O)[O-])cnc2C)cc1` (configuration not stated), the viability at 1.04 µM was determined as 18.6%.

The subject of the next data set is HeLa. The data set can be described thus: Induction of apoptosis in human HeLa cells assessed as early apoptotic cells at 0.13 uM after 48 hrs by annexin-V-FITC/PI staining based flow cytometry (reference value: 0.889%).
Details: not given
The data set is classed as functional. In a few lines:
as §1
On to `CC(=O)N1N=C(c2ccc(C(F)(F)F)cc2)CC1c1ccc(C(=O)OCCn2c([N+](=O)[O-])cnc2C)cc1` (configuration not stated), for which the Activity is 3.72%.

For the next data set, the system named is HeLa. The experiment in a line: Induction of apoptosis in human HeLa cells assessed as late apoptotic cells at 1.04 uM after 48 hrs by annexin-V-FITC/PI staining based flow cytometry (reference value: 8.52%). The data set is classed as functional.
Details: not given
In a few lines:
as §1
On to `CC(=O)N1N=C(c2ccc(C(F)(F)F)cc2)CC1c1ccc(C(=O)OCCn2c([N+](=O)[O-])cnc2C)cc1` (configuration not stated), for which the Activity is listed as 26.7%.

In a further data set the test system is HeLa. The experiment in a line: Induction of apoptosis in human HeLa cells assessed as late apoptotic cells at 0.52 uM after 48 hrs by annexin-V-FITC/PI staining based flow cytometry (reference value: 8.52%). The data set is classed as functional.
Details: not given
In a few lines: as §1
Take `CC(=O)N1N=C(c2ccc(C(F)(F)F)cc2)CC1c1ccc(C(=O)OCCn2c([N+](=O)[O-])cnc2C)cc1` (configuration not stated): the Activity is recorded as 20.7%.

A further data set relates to HeLa. The data set can be described thus: Induction of apoptosis in human HeLa cells assessed as late apoptotic cells at 0.13 uM after 48 hrs by annexin-V-FITC/PI staining based flow cytometry (reference value: 8.52%).
Details: not given
The data set is classed as functional. In a few lines: as §1
Take `CC(=O)N1N=C(c2ccc(C(F)(F)F)cc2)CC1c1ccc(C(=O)OCCn2c([N+](=O)[O-])cnc2C)cc1` (configuration not stated): the Activity stood at 20.5%.

The subject of another data set is HeLa. The data set can be described thus: Induction of apoptosis in human HeLa cells assessed as necrotic cells at 0.52 uM after 48 hrs by annexin-V-FITC/PI staining based flow cytometry (reference value: 3.82%). The data set is classed as functional.
Details: not given
Summed up: as §1
Turning to `CC(=O)N1N=C(c2ccc(C(F)(F)F)cc2)CC1c1ccc(C(=O)OCCn2c([N+](=O)[O-])cnc2C)cc1` (configuration not stated), the Activity is 0.988%.

Tested on in a further data set: not listed separately
The experiment in a line: Cytotoxicity against human HEK293T cells for 24 hrs by MTT assay. The data set is classed as cell-based, HEK-293T.
Details: not given
Summed up:
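293T human kidney epithelial cells exposed to multiple concentrations and viability read by MTT.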
By CC50 is commonly meant the concentration that lowers cell viability or growth by half. A lower CC50 goes with greater toxicity to the cells. In turn, `CC(=O)N1N=C(c2ccc([N+](=O)[O-])cc2)CC1c1ccc(C(=O)OC(C)Cn2c([N+](=O)[O-])cnc2C)cc1` (configuration not stated) came in with a CC50 at 24 h of 168000 nM.

Take `CC(=O)N1N=C(c2ccc(C(F)(F)F)cc2)CC1c1ccc(C(=O)OCCn2c([N+](=O)[O-])cnc2C)cc1` (configuration not stated): half-maximal cytotoxicity (CC50 at 24 h) was put at 98900 nM.

The values are drawn from ChEMBL document CHEMBL3745647, “Design, synthesis and biological evaluation of pyrazolyl-nitroimidazole derivatives as potential EGFR/HER-2 kinase inhibitors” (Bioorg Med Chem Lett, 2016).
